# Reference: paper PMC3523195 (Bioorganic & medicinal chemistry, 2011)
# Marks after values point to notes of the source that are not given here.
# Key:
# [1] = system: melanized C. neoformans var. grubii; experiment: halo assay; type: cell-based, Cryptococcus neoformans var. grubii (MAT α, H99 serotype A); settings: for Halo diameter: var. grubii
# Procedure, shortened: (§1)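 Paper disks (6.5 mm) were loaded from DMSO stock solutions and air-dried 3 h at RT, then placed on lawns of target cells. The medium was defined minimal agar with 1 mM L-dopa, dopamine or epinephrine to give melanized cells. Doses were 20 μg/disk test compound, or 10 μg test compound with or without 2 μg amphotericin B per disk. Plates ran 6–8 days at 30 °C, and halo diameter (mm) and clarity were recorded.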
# [2] = system: C. neoformans var. grubii; experiment: microtiter plate assay of melanization in liquid medium; type: cell-based, Cryptococcus neoformans var. grubii; settings: for Melanization of treated cells, observed visually: 10 days, 30 °C
# [3] = system: melanized C. neoformans var. gattii; experiment: halo assay; type: cell-based, Cryptococcus neoformans var. gattii (MAT α, serotype B)
# Procedure, shortened: as §1
# [4] = system: laccase and melanin formation in C. neoformans; settings: cited from earlier work
# [5] = 20 μg/disk, 1 mM L-dopa, 30 °C, 6 to 8 days
# [6] = 10 μg per disk, 1 mM L-dopa, 6 days
# [7] = 20 μg per disk, 1 mM L-dopa in minimal medium, 6 to 8 days
# [8] = 20 μg per disk, 1 mM dopamine in minimal medium, 6 to 8 days
# [9] = 20 μg per disk, 1 mM epinephrine in minimal medium, 6 to 8 days
smiles,measurement,setting,value
"C[C@@H]1[C@H](O)[C@@H](C)/C=C/C=C/C=C/C=C/C=C/C=C/C=C/[C@H](O[C@@H]2O[C@H](C)[C@@H](O)[C@H](N)[C@@H]2O)C[C@@H]2O[C@](O)(C[C@@H](O)C[C@@H](O)[C@H](O)CC[C@@H](O)C[C@@H](O)CC(=O)O[C@H]1C)C[C@H](O)[C@H]2C(=O)O [AMB, amphotericin B, reference compound]",Appearance of the halo surrounding the disk,"[1]; 2 μg per disk, alone, 1 mM L-dopa",clear zone of inhibition
same,Appearance of the halo surrounding the disk,[1]; [5],very clear zone of inhibition
same,"Melanization of treated cells, observed visually","[2]; 0.0625 μg/mL, 1 mM catecholamine",growth of melanized cells was observed
"Clc1ccc(COC(Cn2ccnc2)c2ccc(Cl)cc2Cl)c(Cl)c1 (stereo not drawn) [MCZ, miconazole]","Melanization of treated cells, observed visually","[2]; 0.5 μg/mL, 1 mM catecholamine",growth of melanized cells was observed
"CC[C@H]1CCCC[C@@]2(C[C@@H]3CC[C@@H]4[C@H](C(=O)OCCCCCCCCCCCCCCCC(=O)N(CCCN)CCCCN)[C@]5(CCC[C@@H](C)O5)NC(=[N+]34)N2)O1.[Cl-] [compound 1, ptilomycalin A]",Appearance of the halo surrounding the disk,"[1]; 10 μg per disk, alone, 1 mM L-dopa",presence of non-melanized cells on the halo surrounding the disk
same,Appearance of the halo surrounding the disk,[1]; [5],a halo of non-melanized cells were observed
same,Interaction with AMB in halo assay,"[1]; 1 10 μg combined with AMB 2 μg per disk, 1 mM L-dopa",synergizes the fungicidal activity of AMB
same,Halo diameter,[1]; [6],13.5 ^b mm
same,Halo diameter,[1]; [7],17 ^c mm
same,Halo diameter,[1]; [8],15 ^c mm
same,Halo diameter,[1]; [9],12 ^c mm
same,Halo diameter,[3]; [6],9.50 ^b mm
same,Halo diameter,[3]; [7],17 ^c mm
same,Halo diameter,[3]; [8],18 ^c mm
same,Halo diameter,[3]; [9],12 ^c mm
same,"Melanization of treated cells, observed visually","[2]; 0.8 μg/mL, 1 mM catecholamine (epinephrine, dopamine or L-dopa)",only non-melanized cells grew
same,Melanization of treated cells,"[2]; 0.8 μg/mL, after 21 days",remained non-melanized
O=C(O)CNCP(=O)(O)O [glyphosate],Inhibitory activity on growth or melanization,"[2]; 200 μg/mL, under the authors' conditions",no significant inhibitory activity
same,"Melanization of treated cells, observed visually","[2]; 200 μg/mL, 1 mM catecholamine",growth of melanized cells was observed
same,Inhibition of melanization of C. neoformans,[4],reported to inhibit melanization
C[C@@H](c1ncncc1F)[C@](O)(Cn1cncn1)c1ccc(F)cc1F [voriconazole],Inhibition of laccase and consequent melanin formation in C. neoformans,[4],inhibition of laccase and consequent melanin formation
